Test results: ChEMBL document CHEMBL1154420, “Role of a qnr-like gene in the intrinsic resistance of Enterococcus faecalis to fluoroquinolones” (2007)
Values after ≈ are worked out from the molar mass of the structure shown. Active and inactive are the calls of the source. The calls are words filed in the database; no cut-off is given here.

Tests used:
Lactococcus lactis [1] = assay: Antibacterial activity against Lactococcus lactis IL-1419 containing ORI23::qnr-cat promoter mutant by twofold dilution method; assay type: functional
In short: (§1)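 Heterologous hosts carrying pORI23 or pORI23::qnr-cat (cat reporter downstream of qnr); MICs of ofloxacin, ciprofloxacin, levofloxacin, sparfloxacin and moxifloxacin by standard twofold dilution. Transformants selected on erythromycin 500 μg/ml plus chloramphenicol 20 μg/ml (E. coli DH10B) or erythromycin 5 μg/ml plus chloramphenicol 5 μg/ml (S. aureus, L. lactis). Blood-supplemented agar for L. lactis.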

Escherichia coli [2] = assay: Antibacterial activity against Escherichia coli DH10B containing ORI23::qnr-cat promoter mutant by twofold dilution method; assay type: functional; details: K-12 substr. DH10B; in short: as §1
Enterococcus faecalis [3] = assay: Antibacterial activity against Enterococcus faecalis JH2-2 by broth microdilution method; assay type: functional
Enterococcus faecalis [4] = assay: Antibacterial activity against Enterococcus faecalis JH2-2-omega-pG1KT mutant with inactivated qnr gene by broth microdilution method; assay type: functional
Enterococcus faecalis [5] = assay: Antibacterial activity against Enterococcus faecalis JH2-2-delta-pG1KT mutant by broth microdilution method; assay type: functional
Enterococcus faecalis [6] = assay: Antibacterial activity against Enterococcus faecalis JH2-2 containing ORI23 promoter by broth microdilution method; assay type: functional
In short: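 Broth microdilution MIC in Mueller-Hinton broth per CA-SFM, three independent experiments; JH2-2 host carrying pORI23 vector. Narrow dilution series: ofloxacin 1–128 μg/ml (1, 1.5, 2 … 8, 16, 32, 64, 128), ciprofloxacin 0.5–64 μg/ml (0.5, 0.75, 1 … 4, 8, 16, 32, 64). Growth at 37°C.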

Enterococcus faecalis [7] = assay: Antibacterial activity against Enterococcus faecalis JH2-2-omega-pG1KT/pORI23::qnr-cat mutant with qnr gene complementation by broth microdilution method; assay type: functional
Enterococcus faecalis [8] = assay: Antibacterial activity against Enterococcus faecalis JH2-2 containing ORI23::qnr-cat promoter mutant overexpressing qnr by broth microdilution method; assay type: functional
Escherichia coli [9] = assay: Inhibition of Escherichia coli DNA gyrase-mediated Escherichia coli pBR322 DNA supercoiling at 1 ug/mL in presence of 0.9 uM histidine6-tagged Enterococcus faecalis qnr protein preincubated before compound administration by agarose gel electrophoresis
In short: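 Dialyzed C-terminal His6-tagged Qnr (from E. coli BL21(DE3), IPTG 1 mM, Ni-NTA purified, 0.9 μM) preincubated with E. coli gyrase 1 h at 25°C before drug; then 1 U gyrase, 0.5 μg relaxed pBR322, buffer with 1 mM ATP, pH 7.5, 37°C 30 min; readout by 1% agarose gel, ethidium bromide.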

Escherichia coli [10] = assay: Inhibition of Escherichia coli DNA gyrase-mediated Escherichia coli pBR322 DNA supercoiling at 1 ug/mL by agarose gel electrophoresis
In short: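 Supercoiling assay: 1 U purified E. coli gyrase with 0.5 μg relaxed pBR322 in 35 mM Tris-HCl pH 7.5, 24 mM KCl, 4 mM MgCl2, 2 mM DTT, 1.8 mM spermidine, 1 mM ATP, 6.5% glycerol, 0.1 mg/ml albumin; drug incubated 1 h 25°C then 30 min 37°C; topoisomers resolved on 1% agarose, ethidium bromide, 16 h at 3.5 V/cm.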

Staphylococcus aureus [11] = assay: Antibacterial activity against Staphylococcus aureus RN4220 by twofold dilution method; assay type: functional; in short: as §1
Staphylococcus aureus [12] = assay: Antibacterial activity against Staphylococcus aureus RN4220 containing ORI23 promoter by twofold dilution method; assay type: functional; in short: as §1
Staphylococcus aureus [13] = assay: Antibacterial activity against Staphylococcus aureus RN4220 containing ORI23::qnr-cat promoter mutant by twofold dilution method; assay type: functional; in short: as §1
Lactococcus lactis [14] = assay: Antibacterial activity against Lactococcus lactis IL-1419 by twofold dilution method; assay type: functional
In short: (§2)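 Heterologous-expression MIC by standard twofold dilution; L. lactis IL-1419 transformed with pORI23 vector or pORI23::qnr-cat by electroporation, selected on erythromycin 5 μg/ml plus chloramphenicol 5 μg/ml; routine growth at 37°C on TS agar with 10% horse blood.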

Lactococcus lactis [15] = assay: Antibacterial activity against Lactococcus lactis IL-1419 containing ORI23 promoter by twofold dilution method; assay type: functional; in short: as §2
Enterococcus faecalis [16] = assay: microbe, parasite or virus in culture; details: ATCC 29212
Escherichia coli [17] = assay: Antibacterial activity against Escherichia coli DH10B by twofold dilution method; assay type: functional; details: K-12 substr. DH10B; in short: as §1
Escherichia coli [18] = assay: Antibacterial activity against Escherichia coli DH10B containing ORI23 promoter by twofold dilution method; assay type: functional; details: K-12 substr. DH10B; in short: as §1

Compound	MIC (Lactococcus lactis [1])	MIC (Escherichia coli [2])	MIC (Enterococcus faecalis [3])	MIC (Enterococcus faecalis [4])	MIC (Enterococcus faecalis [5])	MIC (Enterococcus faecalis [6])	MIC (Enterococcus faecalis [7])	MIC (Enterococcus faecalis [8])	Activity (Escherichia coli [9])	Activity (Escherichia coli [10])	MIC (Staphylococcus aureus [11])	MIC (Staphylococcus aureus [12])	MIC (Staphylococcus aureus [13])	MIC (Lactococcus lactis [14])	MIC (Lactococcus lactis [15])	MIC (Enterococcus faecalis [16])	MIC (Escherichia coli [17])	MIC (Escherichia coli [18])
CC1COc2c(N3CCN(C)CC3)c(F)cc3c(=O)c(C(=O)O)cn1c23 (centres undefined) [OFLOXACIN]	4 µg/mL (≈ 11.1 µM)	0.125 µg/mL (≈ 0.346 µM)	3 µg/mL (≈ 8.3 µM)	1.5 µg/mL (≈ 4.15 µM)	3 µg/mL (≈ 8.3 µM)	3.5 µg/mL (≈ 9.69 µM)	32 µg/mL (≈ 88.6 µM)	32 µg/mL (≈ 88.6 µM)	inactive	Active	0.5 µg/mL (≈ 1.38 µM)	0.5 µg/mL (≈ 1.38 µM)	2 µg/mL (≈ 5.53 µM)	1 µg/mL (≈ 2.77 µM)	1 µg/mL (≈ 2.77 µM)	2 µg/mL (≈ 5.53 µM)		
COc1c(N2C[C@@H]3CCCN[C@@H]3C2)c(F)cc2c(=O)c(C(=O)O)cn(C3CC3)c12 [MOXIFLOXACIN]	1 µg/mL (≈ 2.49 µM)	0.032 µg/mL (≈ 0.0797 µM)											0.25 µg/mL (≈ 0.623 µM)	0.25 µg/mL (≈ 0.623 µM)	0.25 µg/mL (≈ 0.623 µM)		0.002 µg/mL (≈ 0.00498 µM)	0.002 µg/mL (≈ 0.00498 µM)
O=C(O)c1cn(C2CC2)c2cc(N3CCNCC3)c(F)cc2c1=O [CIPROFLOXACIN]		0.032 µg/mL (≈ 0.0966 µM)	1.5 µg/mL (≈ 4.53 µM)	0.75 µg/mL (≈ 2.26 µM)	1.75 µg/mL (≈ 5.28 µM)	2 µg/mL (≈ 6.04 µM)	8 µg/mL (≈ 24.1 µM)	8 µg/mL (≈ 24.1 µM)					2 µg/mL (≈ 6.04 µM)	2 µg/mL (≈ 6.04 µM)	2 µg/mL (≈ 6.04 µM)			
C[C@H]1COc2c(N3CCN(C)CC3)c(F)cc3c(=O)c(C(=O)O)cn1c23.C[C@H]1COc2c(N3CCN(C)CC3)c(F)cc3c(=O)c(C(=O)O)cn1c23.O [LEVOFLOXACIN]	2 µg/mL	0.125 µg/mL									0.25 µg/mL	0.25 µg/mL	1 µg/mL	0.5 µg/mL	0.5 µg/mL			
C[C@@H]1CN(c2c(F)c(N)c3c(=O)c(C(=O)O)cn(C4CC4)c3c2F)C[C@H](C)N1 [SPARFLOXACIN]	4 µg/mL (≈ 10.2 µM)	0.064 µg/mL (≈ 0.163 µM)									0.125 µg/mL (≈ 0.319 µM)	0.125 µg/mL (≈ 0.319 µM)	1 µg/mL (≈ 2.55 µM)	0.5 µg/mL (≈ 1.27 µM)	0.5 µg/mL (≈ 1.27 µM)		0.002 µg/mL (≈ 0.0051 µM)	0.004 µg/mL (≈ 0.0102 µM)
